This note sets out measurements from article PMC8988011 (The Journal of Biological Chemistry, 2022).

The test system of experiment [1] is SKOV3 cells. In words: Growth in U-bottom low-attachment plates. Type of experiment: cell-based, Human. Particulars: with GA-017, 4 days, Fig. 3J.
Experiment [2] concerns mouse intestinal organoids. In words: Organoid culture in Matrigel. Particulars: 10 μM, up to 9 days, vs vehicle. Type of experiment: cell-based.
A further experiment has as its target T1, LATS2 (Homo sapiens, UniProt Q9NRM7).
T1 sequence (Q9NRM7 553-1088 limits assumed): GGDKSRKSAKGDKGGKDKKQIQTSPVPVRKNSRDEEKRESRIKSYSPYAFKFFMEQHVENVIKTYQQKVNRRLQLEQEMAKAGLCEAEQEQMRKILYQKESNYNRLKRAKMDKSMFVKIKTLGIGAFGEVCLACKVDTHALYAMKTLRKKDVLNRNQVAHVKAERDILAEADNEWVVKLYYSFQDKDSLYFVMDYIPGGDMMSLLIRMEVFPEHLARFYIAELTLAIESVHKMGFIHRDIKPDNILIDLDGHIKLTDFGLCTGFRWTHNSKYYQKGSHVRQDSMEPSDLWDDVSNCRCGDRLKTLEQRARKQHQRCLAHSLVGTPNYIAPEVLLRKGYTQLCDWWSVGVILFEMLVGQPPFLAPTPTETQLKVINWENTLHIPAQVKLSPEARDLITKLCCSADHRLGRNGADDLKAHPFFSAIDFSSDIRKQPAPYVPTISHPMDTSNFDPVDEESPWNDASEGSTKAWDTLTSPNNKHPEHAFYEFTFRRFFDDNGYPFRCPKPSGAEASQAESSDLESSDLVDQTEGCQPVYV
Put plainly: Kinase assay. Type of experiment: biochemical. Summed up:
(§1)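 LATS1 and LATS2 activity was measured with a fluorescence kinase/ADP kit following the maker's protocol in 384-well format. IC50 came from dose-response inhibition curves at 400 μM ATP. Mode of inhibition was assessed from Lineweaver-Burk plots of reaction velocity at ATP 100 to 400 μM. Three independent experiments, means ± SD.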

The next experiment deals with PKACβ (Homo sapiens, UniProt P22694). Put plainly: Kinase panel assay. It counts as biochemical.
Experiment [3] concerns SKOV3 cells. Put plainly: Growth in 2D monolayer culture, ATP assay. It counts as cell-based, Human. Particulars: 10 μM; Fig. 1D. In outline:
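SKOV3 monolayers were grown in medium without gellan gum on cell-attachable 96-well flat-bottom plates at 700 cells/well, 37 °C, 5% CO2, humidified. Cultures received 10 μM test compound or DMSO vehicle. Cell number was followed over time by ATP assay, and each day's value was normalized to day 0.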

Another experiment deals with T2, SGK2 (Homo sapiens, UniProt Q9HBY8).
T2 sequence (Q9HBY8 1-367): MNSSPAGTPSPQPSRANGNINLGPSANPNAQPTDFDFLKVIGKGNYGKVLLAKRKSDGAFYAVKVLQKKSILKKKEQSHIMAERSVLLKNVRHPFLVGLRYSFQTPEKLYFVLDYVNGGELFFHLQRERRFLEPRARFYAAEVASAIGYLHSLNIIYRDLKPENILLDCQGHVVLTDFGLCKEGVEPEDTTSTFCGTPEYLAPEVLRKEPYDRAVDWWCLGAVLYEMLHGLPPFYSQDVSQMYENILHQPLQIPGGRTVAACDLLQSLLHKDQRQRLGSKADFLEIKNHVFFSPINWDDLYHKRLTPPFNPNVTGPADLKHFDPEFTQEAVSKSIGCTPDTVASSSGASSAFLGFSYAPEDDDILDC
In words: Kinase panel assay. Type of experiment: biochemical.

In the next experiment the target is T3, SGK3 (Homo sapiens, UniProt Q96BR1).
T3 sequence (Q96BR1 1-496): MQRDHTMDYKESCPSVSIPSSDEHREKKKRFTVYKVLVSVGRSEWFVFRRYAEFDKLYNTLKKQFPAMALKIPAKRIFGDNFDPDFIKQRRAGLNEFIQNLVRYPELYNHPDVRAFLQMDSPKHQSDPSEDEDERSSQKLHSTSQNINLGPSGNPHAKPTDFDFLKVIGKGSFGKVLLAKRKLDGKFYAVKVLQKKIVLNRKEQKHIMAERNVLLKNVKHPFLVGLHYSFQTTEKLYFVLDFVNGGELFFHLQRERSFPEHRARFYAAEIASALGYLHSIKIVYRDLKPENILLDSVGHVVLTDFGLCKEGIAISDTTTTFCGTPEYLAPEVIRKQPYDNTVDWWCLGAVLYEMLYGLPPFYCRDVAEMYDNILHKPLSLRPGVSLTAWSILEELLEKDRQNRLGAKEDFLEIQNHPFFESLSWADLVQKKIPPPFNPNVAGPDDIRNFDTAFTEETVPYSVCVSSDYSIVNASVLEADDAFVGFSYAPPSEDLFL
Put plainly: Kinase panel assay. Type of experiment: biochemical.

In the next experiment the test system is A431 cells. In words: Hanging drop cell culture, ATP assay. It counts as cell-based, Human. Particulars: 10 μM, 2 days. In outline: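 A431 cells at 50,000 cells/ml received 10 μM test compound or DMSO. They were then hung as 10 μl drops (15 per lid) over a PBS-filled dish and cultured 2 days at 37 °C. Pooled drops were assayed for cell number by ATP assay, as % of DMSO control. 11 independent experiments, means ± SD, Student's t test.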

Another experiment concerns MDCK cells. In words: Cyst culture in Matrigel. It counts as cell-based, canine. Particulars: 10 μM, 6 days. Summed up:
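MDCK cells at 1.1 × 10^4 cells/ml in medium with 0.2% Matrigel GFR were plated onto a pre-set Matrigel GFR layer (15 min, 37 °C). Medium holding 10-fold concentrated test compound or DMSO was added, and plates were incubated for 6 days at 37 °C. Cysts (>30 μm diameter) were counted and sized by automated imaging. Three independent experiments, means ± SD, Student's t test.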

The next experiment concerns the target PKACα (Homo sapiens, UniProt P17612). Put plainly: Kinase panel assay. It counts as biochemical.
The test system of experiment [4] is LATS1-deleted or LATS2-deleted SKOV3 cells. Put plainly: Growth of LATS knockout cells in U-bottom low-attachment plates, ATP assay. Type of experiment: cell-based, Human. Particulars: 10 μM, 4 days.
In the next experiment the target is MSK1 (Homo sapiens, UniProt O75582). Put plainly: Kinase panel assay. Type of experiment: biochemical.
Experiment [5] relates to SKOV3 cells. In words: Growth in gellan gum–containing medium. It counts as cell-based, Human. As to conditions: 10 μM, maximally effective concentration. Summed up:
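SKOV3 cells were suspended in medium with 0.015% (w/v) gellan gum and seeded at 2000 cells/well in 96-well flat-bottom low-attachment plates, 37 °C, 5% CO2. A test compound concentration series or DMSO vehicle was applied for 4 days. Cell number was read by ATP assay and expressed as % of DMSO control.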

A further experiment concerns the target p70S6K (Homo sapiens, UniProt P23443). In words: Kinase panel assay. Type of experiment: biochemical.
The target of another experiment is T4, LATS1 (Homo sapiens, UniProt O95835).
T4 sequence (O95835 589-1130 limits assumed): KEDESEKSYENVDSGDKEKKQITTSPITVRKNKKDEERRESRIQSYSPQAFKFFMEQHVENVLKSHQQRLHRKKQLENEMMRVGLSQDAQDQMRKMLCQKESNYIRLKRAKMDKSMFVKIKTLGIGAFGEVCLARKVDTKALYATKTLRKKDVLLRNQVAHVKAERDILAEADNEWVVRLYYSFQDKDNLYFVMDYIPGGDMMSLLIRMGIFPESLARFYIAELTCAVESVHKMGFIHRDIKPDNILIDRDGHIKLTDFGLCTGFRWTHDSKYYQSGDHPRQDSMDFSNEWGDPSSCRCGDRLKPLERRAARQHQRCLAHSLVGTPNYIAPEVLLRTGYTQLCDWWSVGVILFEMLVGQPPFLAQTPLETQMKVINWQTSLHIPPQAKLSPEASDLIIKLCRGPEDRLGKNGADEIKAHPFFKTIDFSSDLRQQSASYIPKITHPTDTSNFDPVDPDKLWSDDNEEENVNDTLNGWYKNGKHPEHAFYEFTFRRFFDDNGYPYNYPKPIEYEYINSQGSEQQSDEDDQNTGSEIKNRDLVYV
In words: Kinase assay. It counts as biochemical. Summed up: as §1

The IC50 is the concentration that gives 50% inhibition. Lower therefore signals greater potency in that assay. By Ki is commonly meant a measure of affinity in units of concentration, obtained from inhibition or displacement. The low end stands for a stronger hold on the target, the high end for a looser hold on the target.

Sequence of MSK1 (O75582 whole entry): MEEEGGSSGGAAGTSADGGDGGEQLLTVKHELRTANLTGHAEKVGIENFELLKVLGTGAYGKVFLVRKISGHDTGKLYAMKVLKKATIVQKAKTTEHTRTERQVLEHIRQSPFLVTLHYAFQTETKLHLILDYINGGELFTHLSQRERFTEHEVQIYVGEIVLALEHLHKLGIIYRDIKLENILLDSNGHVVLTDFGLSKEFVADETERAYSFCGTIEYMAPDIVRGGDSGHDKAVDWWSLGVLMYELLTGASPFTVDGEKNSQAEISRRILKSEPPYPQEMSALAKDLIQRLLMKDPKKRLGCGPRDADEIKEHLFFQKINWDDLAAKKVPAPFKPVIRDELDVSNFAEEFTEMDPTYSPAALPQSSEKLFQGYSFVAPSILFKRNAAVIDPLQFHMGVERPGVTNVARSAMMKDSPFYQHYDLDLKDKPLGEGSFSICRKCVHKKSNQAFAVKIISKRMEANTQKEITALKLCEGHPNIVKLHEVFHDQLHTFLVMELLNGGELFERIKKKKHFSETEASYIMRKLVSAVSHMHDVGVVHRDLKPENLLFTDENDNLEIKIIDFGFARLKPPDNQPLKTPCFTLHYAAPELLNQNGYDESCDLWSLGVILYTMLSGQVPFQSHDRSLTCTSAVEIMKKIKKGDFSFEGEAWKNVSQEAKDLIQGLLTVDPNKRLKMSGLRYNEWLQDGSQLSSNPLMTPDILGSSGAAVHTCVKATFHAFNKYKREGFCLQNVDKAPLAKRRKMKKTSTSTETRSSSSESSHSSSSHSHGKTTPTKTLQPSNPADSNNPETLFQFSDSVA
Sequence of p70S6K (P23443 whole entry): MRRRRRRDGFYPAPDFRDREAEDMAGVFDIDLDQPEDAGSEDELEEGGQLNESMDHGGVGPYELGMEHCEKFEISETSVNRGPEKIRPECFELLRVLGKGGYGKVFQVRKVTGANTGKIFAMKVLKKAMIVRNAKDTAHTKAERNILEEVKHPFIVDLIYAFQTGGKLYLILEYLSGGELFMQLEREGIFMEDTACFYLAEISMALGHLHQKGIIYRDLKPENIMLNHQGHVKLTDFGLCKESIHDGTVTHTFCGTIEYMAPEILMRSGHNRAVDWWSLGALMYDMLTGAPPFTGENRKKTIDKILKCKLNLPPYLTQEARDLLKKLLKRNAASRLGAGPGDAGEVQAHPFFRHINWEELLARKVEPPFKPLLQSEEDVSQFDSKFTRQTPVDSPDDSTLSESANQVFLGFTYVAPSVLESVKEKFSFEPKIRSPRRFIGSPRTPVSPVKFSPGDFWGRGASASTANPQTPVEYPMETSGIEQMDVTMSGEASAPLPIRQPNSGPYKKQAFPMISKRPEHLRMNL

As to Verteporfin, the “effect on the growth-promoting effect of GA-017” value with SKOV3 cells [1] was “abolished the growth-promoting effect of GA-017”.

As for `CC/C(=N\NC(=O)NCc1cccc(O)c1)c1ccc(O)c(C)c1O` [GA-017, (E)-2-(1-(2,4-dihydroxy-3-methylphenyl)propylidene)-N-(3-hydroxybenzyl)hydrazine-1-carboxamide], in experiment [2], the “ex vivo formation of intestinal organoids” value is reported as “significantly enhanced the ex vivo formation of intestinal organoids”. In addition, the 50% inhibitory concentration (IC50) was 3.92 ± 0.42 nM against LATS2; under 40 nM against PKACβ; under 40 nM against SGK2; under 40 nM against SGK3; under 40 nM against PKACα; under 40 nM against MSK1. The IC50 on p70S6K was under 40 nM; on LATS1, 4.1 ± 0.79 nM. In addition, the values for the inhibitory constant (Ki) on LATS2 and on LATS1 were 0.25 ± 0.03 nM and 0.58 ± 0.11 nM, respectively. The “cell growth under 2D conditions” value with SKOV3 cells [3] is on record as “did not affect cell growth”. In addition, the “growth of spheroids formed in hanging drops” value in the experiment on A431 cells is recorded as “promoted the growth of spheroids”. The “number of cysts versus vehicle control (DMSO)” value in the experiment with MDCK cells was determined as 1.5 fold. Besides, in experiment [4], the “growth-promoting effect on LATS1- or LATS2-deleted cells” value is given as “did not exhibit a growth-promoting effect”. For the same molecule, the “increase in the number of SKOV3 cells” value in the experiment with SKOV3 cells [5] was “over 2 fold”.

`CC/C(=N\NC(=O)C(C)Nc1ccccc1)c1ccc(O)c(C)c1O` (stereo not shown) [GA-002, (E)-N'-(1-(2,4-dihydroxy-3-methylphenyl)propylidene)-2-(phenylamino)propanehydrazide]: the “inhibition of LATS2” value on LATS2 (compared with GA-017, Fig. S7) is “comparable inhibition”. In addition, the “inhibition of LATS1” value against LATS1 (compared with GA-017, Fig. S7) is recorded as “comparable inhibition”.
